Bioassay records: PubChem BioAssay, several laboratories
Arr AP2 block: human beta-arrestin and AP2 interaction inhibition; AID 504490; inhibition, % at 10 µM; 340,000 compounds, 0.31% hits; FITC-arrestin peptide / GST-AP2 beads, flow cytometry; AP2 beta2 appendage carries R879A mutation;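 active = inhibition above a set limit, near 3 SD of compounds lacking own fluorescence, cut at about 54% in these data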
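test system = AP2 appendage R879A on GSH beads | buffer or medium = PBS plus Tween 20 (0.05%) and BSA (0.1%) | incubation = 12 min plus 1 h, RT | detection = bead flow cytometry, FITC channel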
PAX8 reporter: lowers PAX8-driven luciferase in RMG-I cells; RMG-I TPO-luciferase reporter, SteadyGlo, 24 h; inhibition, % at 12.6 µM; 360,000 compounds, 1.2% hits; AID 652154;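 active = mean replicate inhibition at least 60% with every replicate also reaching 60%; inconclusive = only one of the two criteria is met; inactive = mean below 60% and not all replicates reaching 60%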;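 also: luciferase light reporting Pax8 driven TPO promoter activity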
Glyco luc inh: N-linked glycosylation inhibition. D54 ERlucT glycosylation luciferase reporter, 24 h; percent of 100 nM tunicamycin response. reporter increase, % at 12.5 µM. 360,000 compounds, 0.23% hits. AID 588692;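 active = mean luciferase reporter signal, scaled so untreated is 0 and the glycosylation-blocking control 100, at or above a set limit in every replicate; inconclusive = mean reaches the limit but not every replicate does; inactive = mean below the limit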;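 also: luciferase carries N-glycosylation sites so blocking glycosylation raises the light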
Env fusion inh: inhibitors of HIV Env-mediated cell fusion | HeLa-JRFL Env/CEM21 cell fusion, luciferase | inhibition, % at 12.3 µM | 360,000 compounds, 1.1% hits | AID 651610;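 active = mean replicate inhibition score of at least 50 and every replicate individually at or above 50; inconclusive = only one of the two criteria met; inactive = mean below 50 and not all replicates reaching 50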
Rtt109 HAT inh: C. albicans Rtt109 histone acetyltransferase inhibition. Q5AAJ8. purified Rtt109/Vps75, ThioGlo CoA-SH fluorescence, 4 h. inhibition, % at 34.9 µM. 330,000 compounds, 0.16% hits;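 active = inhibition of at least 50% in every replicate; inconclusive = best replicate reaches 50% inhibition but some replicates fall short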
Target sequence (Q5AAJ8 whole entry, looked up): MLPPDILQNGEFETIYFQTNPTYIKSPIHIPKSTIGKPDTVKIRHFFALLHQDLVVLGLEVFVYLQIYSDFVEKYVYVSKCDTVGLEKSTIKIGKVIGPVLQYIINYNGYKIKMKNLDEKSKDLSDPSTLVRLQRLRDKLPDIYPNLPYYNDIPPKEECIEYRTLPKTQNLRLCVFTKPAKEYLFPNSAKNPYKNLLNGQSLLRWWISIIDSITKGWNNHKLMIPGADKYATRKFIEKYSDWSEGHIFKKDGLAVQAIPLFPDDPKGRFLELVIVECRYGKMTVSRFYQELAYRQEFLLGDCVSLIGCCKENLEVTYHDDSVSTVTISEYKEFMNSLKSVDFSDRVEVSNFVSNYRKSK
PfHsp90 yeast 2: growth inhibition of yeast expressing Plasmodium Hsp90; S. cerevisiae expressing PfHsp90, BacTiter-Glo ATP, 48 h; yeast lacking PDR1 and PDR3 efflux regulators; inhibition, % at 9.4 µM; 310,000 compounds, 0.32% hits; AID 504621;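 active = every replicate shows inhibition above about 80%, whatever the replicate mean, limit read from the data; inconclusive = mean inhibition reaches the set limit but some replicate falls short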
Hits are given with their value; - = inactive; ? = inconclusive; . = not tested or not shown; [ ] = remark or other dose. Only some compounds are listed: those with a hit (about 2.3% of all), similar ones and a draw of the others.

SMILES	Arr AP2 block	PAX8 reporter	Glyco luc inh	Env fusion inh	Rtt109 HAT inh	PfHsp90 yeast 2
COc1cccc(S(=O)(=O)N[C@@H]2CC[C@@H](CCN)O[C@@H]2CO)c1	.	-	.	-	.	.
COC(=O)C(NC(=O)c1ccc(F)cc1)(Nc1ncc(S(=O)(=O)c2ccc([N+](=O)[O-])cc2)s1)C(F)(F)F (stereo not drawn)	-	.	-	127	-	-
O=C(CSc1ccc(-c2ccco2)nn1)NCc1ccc(Cl)cc1	-	-	-	-	-	-
C[C@H]1CN([C@@H](C)CO)S(=O)(=O)c2ccc(C#CC3CCCC3)cc2O[C@@H]1CN(C)S(C)(=O)=O	.	.	.	-	.	.
O=C(COc1cccc(NC(=O)c2ccccc2)c1)c1ccc(F)cc1	-	69	-	.	-	-
CCCNC(=O)N1[C@H](CO)[C@H]2c3ccccc3N(C(=O)NC(C)C)C[C@H]21	.	-	.	.	.	.
COc1ccc(NC(=O)Nc2ccc3c(c2)[C@@H]2C[C@H](CC(=O)N4CCc5ccccc5C4)O[C@@H](CO)[C@@H]2O3)cc1	.	-	.	-	.	.
O=C(C[C@H]1CC[C@H](NC(=O)c2ccc3c(c2)OCO3)[C@H](CO)O1)NCc1ccc(F)cc1	.	-	.	-	.	.
COc1ccc(S(=O)(=O)Nc2ccc3c(c2)C(=O)N([C@@H](C)CO)C[C@@H](C)[C@H](CN(C)C(=O)Cc2ccccc2)OCCCC[C@H](C)O3)cc1	.	-	.	-	.	.
Oc1c(Cl)cc(Cl)cc1/C=C/c1ccc2cccc(O)c2n1	-	-	-	-	-	-
CCCCN1CC(COCc2ccccc2)Oc2cccc(OCCN3C(=O)[C@@H]4[C@H](C3=O)C3C=C[C@H]4C3)c2S1(=O)=O (stereo partly drawn)	-	85	-	-	-	-
CO[C@H]1CN(C)C(=O)c2cc(NC(=O)C3CC3)ccc2OC[C@H](C)N(C(=O)C2CCCCC2)C[C@@H]1C	.	-	.	.	.	.
COc1cccc(C#Cc2ccc3c(c2)O[C@H](CN(C)C(=O)c2ccccn2)[C@@H](C)CN([C@@H](C)CO)S3(=O)=O)c1	.	-	.	-	.	.
COc1ccc(C#Cc2ccc([C@@H]3[C@@H](CO)N4CCCCN(C(=O)Nc5ccc(F)cc5)C[C@@H]34)cc2)cc1	.	-	.	.	.	.
O=C(CCN1Cc2ccccc2C1)c1ccc2c(c1)OCCO2	-	.	-	.	100	-
COc1ccc(NC(=O)Nc2ccc3c(c2)CC(=O)N([C@H](C)CO)C[C@H](C)[C@H](CN(C)S(=O)(=O)c2cccs2)O3)cc1	.	-	.	70[16.7 µM]	.	.
C[C@@H]1CN([C@@H](C)CO)C(=O)Cc2cc(NC(=O)Cc3ccccc3)ccc2O[C@@H]1CN(C)Cc1ccc(-c2ccccc2)cc1	.	-	.	-	.	.
O=S(=O)(Nc1ccc(O)c(Sc2nc3ccccc3s2)c1)c1cccc2ccccc12	-	-	-	-	57.7	-
CC1(C)Cc2c(sc3nc(SCC(=O)NCc4ccco4)n(-c4ccccc4)c(=O)c23)CS1	-	.	-	.	-	-
C[C@@H]1CN([C@@H](C)CO)C(=O)Cc2cc(NC(=O)CCN3CCOCC3)ccc2O[C@H]1CN(C)Cc1ccc(-c2ccccc2)cc1	.	-	.	.	.	.
Cc1cnc(NC(=O)CN2CCN(c3ccccn3)CC2)s1	-	68.1	-	-	-	-
CCN(CC)c1ccc(S(=O)(=O)N2CCCCC2)cc1NC(=O)CSCc1c(C)noc1C	-	-	-	62	-	-
O=C1CCCc2c1[nH]c1ccc(Cl)cc21	-	.	-	82.8	-	-
O=C1c2ccccc2NC(c2ccc(-c3cccc([N+](=O)[O-])c3)o2)N1O (stereo not drawn)	-	-	-	58	-	-
CNC[C@H]1OCCCC[C@@H](C)Oc2ccc(NC(=O)C3CCCCC3)cc2C(=O)N([C@@H](C)CO)C[C@H]1C	.	-	.	-	.	.
SMILES	Arr AP2 block	PAX8 reporter	Glyco luc inh	Env fusion inh	Rtt109 HAT inh	PfHsp90 yeast 2
O=C(Nc1cccc(Cl)c1)Nc1cccc(Cl)c1	-	-	-	52	-	-
CCNC(=O)C[C@H]1CC[C@H]2[C@@H](COc3ccc(NC(=O)Nc4ccccc4Cl)cc3C(=O)N2C)O1	.	-	.	.	.	.
COc1ccc(CN(C)c2ncnc3sccc23)c(OC)c1OC	-	-	30	-	-	-
CCCCc1cn(C[C@H](Cc2ccccc2)NC(=O)N[C@H](CO)CCc2oc(C(C)=O)c(C(=O)OC)c2C(=O)OC)nn1	.	-	.	-	.	.
CC(=O)Nc1ccc(NC(=O)COC(=O)C2(c3ccc(Cl)cc3)CCCC2)cc1	-	-	-	.	-	-
OCCNCCOc1ccccc1-c1ccccc1	-	-	-	-	-	-
O=C(Nc1ccc(Cl)cc1)Nc1ccc(N2CCCC2)c(S(=O)(=O)Nc2ccccc2Cl)c1	-	101	-	-	-	-
CCOCCc1nnc(NC(=O)CCS(=O)(=O)c2ccccc2)s1	-	65	-	-	-	-
Cn1c(CCN2CCN(c3ccccn3)CC2)nc2cc(NC(=O)COc3ccc(Cl)cc3)ccc21	-	67	-	-	-	-
Fc1ccc(NC(=S)N2CCCN(c3ccc(C(F)(F)F)cn3)CC2)c(F)c1	-	-	-	61	-	-
CC1CCN(C2CC(=O)N(c3ccc(Br)cc3Br)C2=O)CC1 (stereo not drawn)	-	-	-	-	-	107
COc1ccc(C(=O)N/C(=C\c2cn(C)c3ccccc23)C(=O)OCC(C)C)cc1	-	70	-	.	-	-
N#Cc1c(F)cccc1N1CCC(C#N)CC1	-	-	-	64	-	-
CC1C(=O)N(Cc2cn(CCC3OCCCO3)nn2)CCS(=O)(=O)N1Cc1ccc(-c2ccc(F)cc2)cc1 (stereo not drawn)	.	-	-	.	.	.
Cc1ccc(C(C(=O)NC2CCCCC2)N(C(=O)CCCC(=O)Nc2ccccn2)c2ccc3c(c2)OCCO3)cc1 (stereo not drawn)	-	-	-	-	-	-
C[C@H](CO)N1C[C@H](C)[C@H](CN(C)S(=O)(=O)c2cccs2)Oc2c(NC(=O)C3CC3)cccc2C1=O	.	-	.	-	.	.
COc1ccc(S(=O)(=O)Nc2ccc3c(c2)C(=O)N([C@H](C)CO)C[C@@H](C)[C@H](CN(C)C)O3)cc1	.	-	.	-	.	.
CCc1ccc(-c2cc(C(=O)N3N=C(C(F)F)CC3(O)C(F)F)c3ccccc3n2)cc1 (stereo not drawn)	-	.	-	.	-	111
O=C(C[C@@H]1C[C@H]2c3cc(NC(=O)Nc4ccc(C(F)(F)F)cc4)ccc3O[C@H]2[C@H](CO)O1)NCc1ccc2c(c1)OCO2	.	-	.	-	.	.
COc1ccc(NC2=C(C)C(=O)CC2)cc1	-	.	32	.	-	-
